Measurements from ChEMBL document CHEMBL1250553, “Synthesis, cytotoxicity and liposome preparation of 28-acetylenic betulin derivatives” (Bioorg Med Chem, 2010).
The source made the active and inactive calls. The calls are words filed in the database; no cut-off is given here.

Key:
A-431 [1] = assay: Cytotoxicity against human A431 cells after 96 hrs by sulforhodamine B assay; assay type: functional, cell-based; conditions: A-431, 96 h
Procedure, shortened: (§1)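 Human tumour cell lines in 96-well plates, exposed to test compounds for 96 h, then read by colorimetric sulforhodamine B staining. Viable cells are expressed as % of untreated controls. IC50 is taken from dose–response curves, top concentration 30 µM, as the mean of at least three independent experiments (variation generally 10%). Compounds are given as DMSO solutions or as an aqueous liposomal formulation.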

[2] = Cytotoxicity against human A253 cells after 96 hrs by sulforhodamine B assay; assay type: functional, cell-based; conditions: A253, 96 h; procedure, shortened: as §1
FaDu [3] = assay: Cytotoxicity against human FADU cells after 96 hrs by sulforhodamine B assay; assay type: functional, cell-based; procedure, shortened: as §1
A549 [4] = assay: Cytotoxicity against human A549 cells after 96 hrs by sulforhodamine B assay; assay type: functional, cell-based; conditions: A549, 96 h; procedure, shortened: as §1
A2780 [5] = assay: Cytotoxicity against human A2780 cells after 96 hrs by sulforhodamine B assay; assay type: functional, cell-based; conditions: A2780, 96 h; procedure, shortened: as §1
HCT-8 [6] = assay: Cytotoxicity against human HCT8 cells after 96 hrs by sulforhodamine B assay; assay type: functional, cell-based; conditions: HCT-8, 96 h; procedure, shortened: as §1
HCT-116 [7] = assay: Cytotoxicity against human HCT116 cells after 96 hrs by sulforhodamine B assay; assay type: functional, cell-based; conditions: HCT-116, 96 h; procedure, shortened: as §1
SW480 [8] = assay: Cytotoxicity against human SW480 cells after 96 hrs by sulforhodamine B assay; assay type: functional, cell-based; conditions: SW480, 96 h; procedure, shortened: as §1
8505C [9] = assay: Cytotoxicity against human 8505C cells after 96 hrs by sulforhodamine B assay; assay type: functional, cell-based; procedure, shortened: as §1
SW-1736 [10] = assay: Cytotoxicity against human SW1736 cells after 96 hrs by sulforhodamine B assay; assay type: functional, cell-based; conditions: SW-1736, 96 h; procedure, shortened: as §1
MCF7 [11] = assay: Cytotoxicity against human MCF7 cells after 96 hrs by sulforhodamine B assay; assay type: functional, cell-based; conditions: MCF7, 96 h; procedure, shortened: as §1
[12] = Cytotoxicity against human liposarcoma cells after 96 hrs by sulforhodamine B assay; assay type: functional, cell-based; procedure, shortened: as §1
518A2 = assay: Cytotoxicity against human 518A2 cells at 30 uM after 96 hrs by sulforhodamine B assay; assay type: functional, cell-based
Procedure, shortened: (§2)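 Growth inhibition at the highest tested concentration, 30 µM, after 96 h exposure in 96-well plates. Read by SRB staining as % viable cells relative to untreated controls, from at least three independent experiments.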

DLD-1 [13] = assay: Cytotoxicity against human DLD1 cells at 30 uM after 96 hrs by sulforhodamine B assay; assay type: functional, cell-based; procedure, shortened: as §2
HT-29 [14] = assay: Cytotoxicity against human HT-29 cells at 30 uM after 96 hrs by sulforhodamine B assay; assay type: functional, cell-based; procedure, shortened: as §2
[15] = Cytotoxicity against human 518A2 cells after 96 hrs by sulforhodamine B assay; assay type: functional, cell-based; conditions: 518A2, 96 h; procedure, shortened: as §1
DLD-1 [16] = assay: Cytotoxicity against human DLD1 cells after 96 hrs by sulforhodamine B assay; assay type: functional, cell-based; conditions: DLD-1, 96 h; procedure, shortened: as §1
HT-29 [17] = assay: Cytotoxicity against human HT-29 cells after 96 hrs by sulforhodamine B assay; assay type: functional, cell-based; conditions: HT-29, 96 h; procedure, shortened: as §1
A2780 [18] = assay: Induction of apoptosis in human A2780 cells assessed as floating cells at IC90 concentration after 24 hrs by Trypan blue exclusion test; assay type: functional, cell-based
Procedure, shortened: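 A2780 ovarian cancer cells treated for 24 h. Floating cells are collected and scored by trypan-blue exclusion: apoptotic cells exclude the dye, necrotic cells stain blue.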

SW480 [19] = assay: Induction of apoptosis in human SW480 cells assessed as DNA ladder formation at IC90 concentration after 24 hrs by DNA gel electrophoresis analysis; assay type: functional, cell-based
Procedure, shortened: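 SW480 colon cancer cells treated for 24 h. Floating cells are collected, and DNA is analysed by gel electrophoresis for endonuclease-generated fragment laddering.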

A2780 (Homo sapiens) = assay: Induction of apoptosis in human A2780 cells assessed as floating cells at IC90 concentration after 24 hrs by Trypan blue exclusion test
SW480 (Homo sapiens) = assay: Induction of apoptosis in human SW480 cells assessed as DNA ladder formation at IC90 concentration after 24 hrs by DNA gel electrophoresis analysis
A-431 [20] = assay: Cytotoxicity against human A431 cells at 30 uM after 96 hrs by sulforhodamine B assay; assay type: functional, cell-based; procedure, shortened: as §2
A253 = assay: Cytotoxicity against human A253 cells at 30 uM after 96 hrs by sulforhodamine B assay; assay type: functional, cell-based; procedure, shortened: as §2
FaDu [21] = assay: Cytotoxicity against human FADU cells at 30 uM after 96 hrs by sulforhodamine B assay; assay type: functional, cell-based; procedure, shortened: as §2
A549 [22] = assay: Cytotoxicity against human A549 cells at 30 uM after 96 hrs by sulforhodamine B assay; assay type: functional, cell-based; procedure, shortened: as §2
A2780 [23] = assay: Cytotoxicity against human A2780 cells at 30 uM after 96 hrs by sulforhodamine B assay; assay type: functional, cell-based; procedure, shortened: as §2
HCT-8 [24] = assay: Cytotoxicity against human HCT8 cells at 30 uM after 96 hrs by sulforhodamine B assay; assay type: functional, cell-based; procedure, shortened: as §2
HCT-116 [25] = assay: Cytotoxicity against human HCT116 cells at 30 uM after 96 hrs by sulforhodamine B assay; assay type: functional, cell-based; procedure, shortened: as §2
SW480 [26] = assay: Cytotoxicity against human SW480 cells at 30 uM after 96 hrs by sulforhodamine B assay; assay type: functional, cell-based; procedure, shortened: as §2
8505C [27] = assay: Cytotoxicity against human 8505C cells at 30 uM after 96 hrs by sulforhodamine B assay; assay type: functional, cell-based; procedure, shortened: as §2
SW-1736 [28] = assay: Cytotoxicity against human SW1736 cells at 30 uM after 96 hrs by sulforhodamine B assay; assay type: functional, cell-based; procedure, shortened: as §2
MCF7 [29] = assay: Cytotoxicity against human MCF7 cells at 30 uM after 96 hrs by sulforhodamine B assay; assay type: functional, cell-based; procedure, shortened: as §2
Homo sapiens = organism: Homo sapiens; assay: Cytotoxicity against human liposarcoma cells at 30 uM after 96 hrs by sulforhodamine B assay; assay type: functional, cell-based; procedure, shortened: as §2

SMILES	IC50 (A-431 [1]) [µM]	IC50 [2] [µM]	IC50 (FaDu [3]) [µM]	IC50 (A549 [4]) [µM]	IC50 (A2780 [5]) [µM]	IC50 (HCT-8 [6]) [µM]	IC50 (HCT-116 [7]) [µM]	IC50 (SW480 [8]) [µM]	IC50 (8505C [9]) [µM]	IC50 (SW-1736 [10]) [µM]	IC50 (MCF7 [11]) [µM]	IC50 [12] [µM]	inhibition (DLD-1 [13])	IC50 [15] [µM]	IC50 (DLD-1 [16]) [µM]	IC50 (HT-29 [17]) [µM]	further results
C=C(C)[C@@H]1CC[C@]2([C@H](O)c3cnn(C)c3C(=O)OC)CC[C@]3(C)[C@H](CC[C@@H]4[C@@]5(C)CC[C@H](OC(C)=O)C(C)(C)[C@@H]5CC[C@]43C)[C@@H]12	12.4	16	17.6	24.5	12.7	13.4	20.4	7	10.8	22.8	12.3	14.1	inactive	–	–	–	inhibition (518A2): inactive; inhibition (HT-29 [14]): inactive
C=C(C)[C@@H]1CC[C@]2([C@@H]3OC(=O)C=C3NC3CC3)CC[C@]3(C)[C@H](CC[C@@H]4[C@@]5(C)CC[C@H](OC(C)=O)C(C)(C)[C@@H]5CC[C@]43C)[C@@H]12	2.9	4.2	6	6.6	2.5	1.9	3.2	8	6	3.9	4	5.8	–	6.2	4.7	5.1	–
C=C(C)[C@@H]1CC[C@]2([C@H](O)c3c(C(=O)OCC)n[nH]c3C(=O)OC)CC[C@]3(C)[C@H](CC[C@@H]4[C@@]5(C)CC[C@H](OC(C)=O)C(C)(C)[C@@H]5CC[C@]43C)[C@@H]12	11.7	13.2	13.9	18.2	13.2	13.4	14	11.4	12	19.2	11.3	14	inactive	16.4	–	17	–
C=C(C)[C@@H]1CC[C@]2([C@H](O)C#CCO)CC[C@]3(C)[C@H](CC[C@@H]4[C@@]5(C)CC[C@H](OC(C)=O)C(C)(C)[C@@H]5CC[C@]43C)[C@@H]12	10.5	10.3	11.2	11.9	10.4	11.6	11.3	6.9	8.4	11.5	9.9	11.4	inactive	11.9	–	11.6	–
C=C(C)[C@@H]1CC[C@]2(C(=O)O)CC[C@]3(C)[C@H](CC[C@@H]4[C@@]5(C)CC[C@H](O)C(C)(C)[C@@H]5CC[C@]43C)[C@@H]12 [BETULINIC ACID]	–	–	–	–	11	–	–	–	–	–	–	9.7	–	–	–	–	–
C=C(C)[C@@H]1CC[C@]2([C@H](O)C3=C(C(=O)OC)C(C(=O)OCC)N=N3)CC[C@]3(C)[C@H](CC[C@@H]4[C@@]5(C)CC[C@H](OC(C)=O)C(C)(C)[C@@H]5CC[C@]43C)[C@@H]12 (stereo partly drawn)	7.6	12.5	9.9	14.8	9.1	10	9.8	7.7	8.9	16.4	8	19.9	inactive	21.5	–	12	–
C=C(C)[C@@H]1CC[C@]2([C@@H]3OC(=O)C=C3N3CCCC3)CC[C@]3(C)[C@H](CC[C@@H]4[C@@]5(C)CC[C@H](OC(C)=O)C(C)(C)[C@@H]5CC[C@]43C)[C@@H]12	2.1	4.6	6.3	7.8	2.2	0.5	2.1	5.7	5.3	4.1	3.7	6	–	4.7	5.4	3.9	–
C=C(C)[C@@H]1CC[C@]2([C@@H]3OC(=O)C=C3N(C)C)CC[C@]3(C)[C@H](CC[C@@H]4[C@@]5(C)CC[C@H](OC(C)=O)C(C)(C)[C@@H]5CC[C@]43C)[C@@H]12	3.3	4.9	3.8	6.1	2.6	1.7	3.2	2.2	3.1	2.9	6.9	5.3	–	4.8	3.6	5.7	Activity (A2780 [18]): Active; Activity (SW480 [19]): Active; Activity (A2780 (Homo sapiens)): Active; Activity (SW480 (Homo sapiens)): Active
C=C(C)[C@@H]1CC[C@]2([C@H](O)C#Cc3ccccc3)CC[C@]3(C)[C@H](CC[C@@H]4[C@@]5(C)CC[C@H](OC(C)=O)C(C)(C)[C@@H]5CC[C@]43C)[C@@H]12	–	–	–	–	–	–	–	–	–	–	–	–	inactive	–	–	–	inhibition (518A2): inactive; inhibition (A-431 [20]): inactive; inhibition (A253): inactive; inhibition (FaDu [21]): inactive; inhibition (A549 [22]): inactive; inhibition (A2780 [23]): inactive; inhibition (HCT-8 [24]): inactive; inhibition (HCT-116 [25]): inactive; inhibition (HT-29 [14]): inactive; inhibition (SW480 [26]): inactive; inhibition (8505C [27]): inactive; inhibition (SW-1736 [28]): inactive; inhibition (MCF7 [29]): inactive; inhibition (Homo sapiens): inactive
C=C(C)[C@@H]1CC[C@]2(C(=O)C#CC(=O)OC)CC[C@]3(C)[C@H](CC[C@@H]4[C@@]5(C)CC[C@H](OC(C)=O)C(C)(C)[C@@H]5CC[C@]43C)[C@@H]12	–	–	–	–	–	–	–	–	–	–	–	–	inactive	–	–	–	inhibition (518A2): inactive; inhibition (A-431 [20]): inactive; inhibition (A253): inactive; inhibition (FaDu [21]): inactive; inhibition (A549 [22]): inactive; inhibition (A2780 [23]): inactive; inhibition (HCT-8 [24]): inactive; inhibition (HCT-116 [25]): inactive; inhibition (HT-29 [14]): inactive; inhibition (SW480 [26]): inactive; inhibition (8505C [27]): inactive; inhibition (SW-1736 [28]): inactive; inhibition (MCF7 [29]): inactive; inhibition (Homo sapiens): inactive
C=C(C)[C@@H]1CC[C@]2([C@H](O)/C=C\CO)CC[C@]3(C)[C@H](CC[C@@H]4[C@@]5(C)CC[C@H](OC(C)=O)C(C)(C)[C@@H]5CC[C@]43C)[C@@H]12	12.4	14.8	10.7	12.8	12.6	10.1	10.5	17.9	17.8	9	19.4	18.5	–	20.4	12.3	15.9	–
C=C(C)[C@@H]1CC[C@]2([C@H](O)C#CC(=O)OC)CC[C@]3(C)[C@H](CC[C@@H]4[C@@]5(C)CC[C@H](OC(C)=O)C(C)(C)[C@@H]5CC[C@]43C)[C@@H]12	–	2.7	–	–	–	–	–	–	–	–	–	4.2	–	5.9	–	–	Activity (A2780 [18]): Active; Activity (SW480 [19]): Active; Activity (A2780 (Homo sapiens)): Active; Activity (SW480 (Homo sapiens)): Active
C=C(C)[C@@H]1CC[C@]2([C@H](O)c3nn[nH]c3C(=O)OC)CC[C@]3(C)[C@H](CC[C@@H]4[C@@]5(C)CC[C@H](OC(C)=O)C(C)(C)[C@@H]5CC[C@]43C)[C@@H]12	16.6	10.3	15.1	17.3	13.4	13.9	15.6	14.7	15.4	11.8	14.8	18.2	–	14.8	15.5	18.2	–
